Source: ChEMBL document CHEMBL1154866, “Lanostane triterpenes from the fruiting bodies of Ganoderma lucidum and their inhibitory effects on adipocyte differentiation in 3T3-L1 Cells” (J Nat Prod, 2010)

Experiments:
3T3-L1 [1] = test: Inhibition of adipocytes differentiation in mouse 3T3L1 cells assessed as lipid accumulation at 40 ug/ml after 8 days by Oil red O staining relative to control; format: functional; conditions: 3T3-L1, 192 h
Procedure, shortened: (§1)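 Differentiation induced 2 days post-confluence with DEX, 0.5 mM IBMX and insulin in DMEM/10% FBS for 2 days, then DMEM/FBS/insulin refreshed every 2 days. Sample added every 2 days for 8 days (40 µg/mL, or 5–40 µg/mL series). Day 8: PBS wash, 4% formaldehyde fixation, oil red O 30 min, dye eluted with 2-propanol, A510 versus untreated control. Mean ± SD, n=3.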

3T3-L1 [2] = test: Cytotoxicity against mouse 3T3L1 cells at 40 ug/ml after 2 days by MTT assay; format: cell-based; conditions: 3t3-l1, 48 h
Procedure, shortened: (§2)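 3T3-L1 preadipocytes seeded at 1 × 10^4 cells/well in DMEM + 10% bovine calf serum, 37 °C, 5% CO2. After 24 h, vehicle or sample (10 to 80 µg/mL) added in serum-free DMEM. After a further 24 h, MTT added for 2 h. Formazan dissolved in DMSO, OD read at 570 nm.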

3T3-L1 [3] = test: Cytotoxicity against mouse 3T3L1 cells at 80 ug/ml after 2 days by MTT assay; format: cell-based; conditions: 3t3-l1, 48 h; procedure, shortened: as §2
3T3-L1 [4] = test: Inhibition of adipocytes differentiation in mouse 3T3L1 cells assessed as lipid accumulation at 5 to 40 ug/ml after 8 days by Oil red O staining relative to control; format: functional; procedure, shortened: as §1
[5] = target: T1, Glycerol-3-phosphate dehydrogenase [NAD(+)], cytoplasmic (Mus musculus) (UniProt P13707); test: Inhibition of GPDH in mouse 3T3L1 cells assessed as reduction of NADH oxidation rate at 40 ug/ml; format: cell-based; parameters: scale not given: the % may be the effect or the level left; conditions: 3T3-L1
T1 sequence (whole entry): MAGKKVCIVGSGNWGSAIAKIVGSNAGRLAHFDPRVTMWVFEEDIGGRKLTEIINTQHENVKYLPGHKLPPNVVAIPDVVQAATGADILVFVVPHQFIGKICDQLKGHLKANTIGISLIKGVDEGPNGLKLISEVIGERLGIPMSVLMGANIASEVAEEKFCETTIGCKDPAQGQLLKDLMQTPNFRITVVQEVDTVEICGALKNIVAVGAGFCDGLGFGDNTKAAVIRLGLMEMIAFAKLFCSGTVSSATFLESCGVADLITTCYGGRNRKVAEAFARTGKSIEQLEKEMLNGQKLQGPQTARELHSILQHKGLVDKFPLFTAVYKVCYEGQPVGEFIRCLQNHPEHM
Procedure, shortened: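 Preadipocytes kept in DMEM/10% BCS; induced 2 days post-confluence with DEX, 0.5 mM IBMX and insulin in DMEM/10% FBS, then DMEM/FBS/insulin. Treated every 2 days (5–40 µg/mL) to day 8. Cells collected in extraction buffer and spun 12 000 rpm, 5 min, 4 °C. Supernatant A340 decline over 5 min gives NADH oxidation with dihydroxyacetone phosphate, as units per mg protein (Bradford). Mean ± SD, n=3.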

3T3-L1 [6] = test: Inhibition of adipocytes differentiation in mouse 3T3L1 cells assessed as lipid accumulation after 8 days by Oil red O staining relative to control; format: functional, cell-based; procedure, shortened: as §1

Row | Activity [5] | SMILES | inhibition at 40 µg/mL (3T3-L1 [1]) | Activity (3T3-L1 [2]) | Activity (3T3-L1 [3]) | inhibition (INH) (3T3-L1 [4]) | inhibition (3T3-L1 [6])
1 |  | COC(=O)C(C)CC(=O)C[C@@H](C)[C@H]1CC(=O)[C@@]2(C)C3=C(C(=O)C[C@]12C)[C@@]1(C)CC[C@H](O)C(C)(C)[C@@H]1C[C@@H]3O (some centres undefined) [METHYL GANODERATE B] | 22% | Non-toxic |  |  | 
2 |  | C[C@H](CC(=O)C[C@@H](C)[C@H]1C[C@H](O)[C@@]2(C)C3=C(C(=O)C[C@]12C)[C@@]1(C)CCC(=O)C(C)(C)[C@@H]1C[C@@H]3O)C(=O)O [GANODERIC ACID A] | 22% | Non-toxic |  |  | 
3 |  | CCCCOC(=O)[C@H](C)CC(=O)C[C@@H](C)[C@H]1CC(=O)[C@@]2(C)C3=C(C(=O)C[C@]12C)[C@@]1(C)CC[C@H](O)C(C)(C)[C@@H]1C[C@@H]3O [BUTYL GANODERATE B] | 22% | Non-toxic |  |  | 
4 |  | COC(=O)CC[C@@H](C)[C@H]1CC(=O)[C@@]2(C)C3=C(C(=O)[C@@H](OC(C)=O)[C@]12C)[C@@]1(C)CC[C@H](O)C(C)(C)[C@@H]1CC3=O [METHYL LUCIDENATE E2] | 22% | Non-toxic |  |  | 
5 |  | COC(=O)C(C)CC(=O)C[C@@H](C)[C@H]1C[C@H](O)[C@@]2(C)C3=C(C(=O)C[C@]12C)[C@@]1(C)CCC(=O)C(C)(C)[C@@H]1C[C@@H]3O (some centres undefined) [METHYL GANODERATE A] | 22% | Non-toxic | Toxic |  | 
6 |  | COC(=O)CC[C@@H](C)[C@H]1CC(=O)[C@@]2(C)C3=C(C(=O)[C@@H](OC(C)=O)[C@]12C)[C@@]1(C)CC[C@H](O)C(C)(C)[C@@H]1C[C@@H]3O [METHYL LUCIDENATE P] | 22% | Non-toxic |  |  | 
7 |  | CC(CC(=O)C[C@@H](C)[C@H]1C[C@H](O)[C@@]2(C)C3=C(C(=O)C[C@]12C)[C@@]1(C)CCC(=O)C(C)(C)[C@@H]1CC3)C(=O)O (some centres undefined) [GANOLUCIDIC ACID A] | 22% | Non-toxic | Toxic |  | 
8 |  | COC(=O)CC[C@@H](C)[C@H]1CC(=O)[C@@]2(C)C3=C(C(=O)C[C@]12C)[C@@]1(C)CCC(=O)C(C)(C)[C@@H]1C[C@@H]3O [METHYL LUCIDENATE A] | 22% | Non-toxic | Toxic |  | 
9 | > 80% | CCCCOC(=O)CC[C@@H](C)[C@H]1CC(=O)[C@@]2(C)C3=C(C(=O)C[C@]12C)[C@@]1(C)CC[C@H](O)C(C)(C)[C@@H]1C[C@@H]3O [BUTYL LUCIDENATE N] | 56% | Non-toxic |  | 56% | Dose-dependent effect
10 |  | C[C@H](CCC(=O)O)[C@H]1CC(=O)[C@@]2(C)C3=C(C(=O)C[C@]12C)[C@@]1(C)CC[C@H](O)C(C)(C)[C@@H]1C[C@@H]3O [LUCIDENIC ACID N] | 22% | Non-toxic |  |  | 
11 |  | COC(=O)C(C)CC(=O)C[C@@H](C)[C@H]1CC(=O)[C@@]2(C)C3=C(C(=O)[C@@H](OC(C)=O)[C@]12C)[C@@]1(C)CC[C@H](O)C(C)(C)[C@@H]1CC3=O (some centres undefined) [METHYL GANODERATE H] | 22% | Non-toxic |  |  | 
12 |  | CC(CC(=O)C[C@@H](C)[C@H]1CC(=O)[C@@]2(C)C3=C(C(=O)C[C@]12C)[C@@]1(C)CC[C@H](O)C(C)(C)[C@@H]1C[C@@H]3O)C(=O)O (some centres undefined) [GANODERIC ACID B] | 22% | Non-toxic |  |  | 
13 |  | COC(=O)CC[C@@H](C)[C@H]1CC(=O)[C@@]2(C)C3=C(C(=O)C[C@]12C)[C@@]1(C)CCC(=O)C(C)(C)[C@@H]1CC3=O [METHYL LUCIDENATE F] | 22% | Non-toxic |  |  | 
14 |  | CCCCOC(=O)C(C)CC(=O)C[C@@H](C)[C@H]1C[C@H](O)[C@@]2(C)C3=C(C(=O)C[C@]12C)[C@@]1(C)CCC(=O)C(C)(C)[C@@H]1C[C@@H]3O (some centres undefined) [BUTYL GANODERATE A] | 22% | Non-toxic | Toxic |  | 
15 |  | CCCCOC(=O)CC[C@@H](C)[C@H]1CC(=O)[C@@]2(C)C3=C(C(=O)C[C@]12C)[C@@]1(C)CCC(=O)C(C)(C)[C@@H]1C[C@@H]3O [BUTYL LUCIDENATE A] | 22% | Non-toxic | Toxic |  | 
16 |  | COC(=O)C(C)CC(=O)C[C@@H](C)[C@H]1CC(=O)[C@@]2(C)C3=C(C(=O)C[C@]12C)[C@@]1(C)CCC(=O)C(C)(C)[C@@H]1C[C@@H]3O (some centres undefined) [METHYL GANODERATE D] | 22% | Non-toxic |  |  | 
17 |  | C[C@H](CC(=O)C[C@@H](C)[C@H]1CC(=O)[C@@]2(C)C3=C(C(=O)C[C@]12C)[C@@]1(C)CCC(=O)C(C)(C)[C@@H]1CC3=O)C(=O)O [GANODERIC ACID E] | 22% | Non-toxic |  |  | 
18 |  | COC(=O)C(C)CC(=O)C[C@@H](C)[C@H]1CC(=O)[C@@]2(C)C3=C(C(=O)C[C@]12C)[C@@]1(C)CCC(=O)C(C)(C)[C@@H]1CC3=O (some centres undefined) [METHYL GANODERATE E] | 22% | Non-toxic |  |  | 
